ChEMBL document CHEMBL1667761, “3-benzylamino-β-carboline derivatives induce apoptosis through G2/M arrest in human carcinoma cells HeLa S-3” (Eur J Med Chem, 2011)
Calls of active or inactive are those of the source. The calls are words filed in the database; no cut-off is given here.

Columns and labels:
HeLa S3 [1] = test: Induction of apoptosis in human HeLaS3 cells assessed as appearance of fragmented nuclei at 5 times IC50 after 48 hrs by Hoechst staining; format: functional, cell-based
Summary of the method: (§1)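 Stained with Hoechst 33342 (1 µg/ml) for 40 min at 37 °C. Nuclei were examined by confocal laser microscopy, and apoptosis was scored from chromatin condensation and fragmented nuclei.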

HeLa S3 [2] = test: Induction of apoptosis in human HeLaS3 cells assessed as appearance of fragmented nuclei at 10 times IC50 after 48 hrs by Hoechst staining; format: functional, cell-based; summary of the method: as §1
HeLa S3 [3] = test: Induction of apoptosis in human HeLaS3 cells assessed as DNA fragmentation upto 48 hrs by agarose gel electrophoresis; format: functional, cell-based
Summary of the method: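 HeLa S-3 cells exposed for 12–48 h, then pellets lysed in 0.6% sarcosine, 20 mM Tris-HCl pH 7.4, 20 mM EDTA. Lysate treated with RNase A for 2 h at 50 °C, then proteinase K overnight at 50 °C. DNA extracted with phenol/chloroform, run on 2% agarose in TAE at 50 V, stained with ethidium bromide, and visualised under UV.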

HeLa S3 [4] = test: Induction of apoptosis in human HeLaS3 cells assessed as cleaved caspase-3 at 5 times IC50 by Western blot method; format: functional, cell-based
Summary of the method: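 HeLa S-3 cells treated for 24 h at 5-fold the IC50, alongside non-treated controls. Cells lysed in RIPA buffer (pH 8.0) with protease inhibitors and the whole-cell extract separated by SDS-PAGE, then transferred to PVDF. Blots blocked in 5% skim milk/TTBS and probed with anti-cdc2, cdk2 or cleaved caspase-3 antibodies (1:1000). β-actin (1:5000) served as loading control. Detection by HRP secondary antibody and ECL.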

[5] = Cell cycle arrest in human HeLaS3 cells assessed as accumulation at G1 phase at 5 uM after 24 hrs by flow cytometry; format: functional, cell-based; details: HeLa S3
Summary of the method: (§2)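 HeLa S-3 cells exposed for 6, 12 or 24 h. Cells washed twice in ice-cold PBS, fixed in ice-cold 70% ethanol, and resuspended with 0.1 mg/ml RNase. Stained with […] PI and analysed by flow cytometry. Phase distribution (sub-G1, G1, S, G2/M) is reported as percentage of cells. Controls were untreated.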

[6] = Cell cycle arrest in human HeLaS3 cells assessed as accumulation at S phase at 5 uM after 24 hrs by flow cytometry; format: functional, cell-based; details: HeLa S3; summary of the method: as §2
[7] = Cell cycle arrest in human HeLaS3 cells assessed as accumulation at G2/M phase at 5 uM after 24 hrs by flow cytometry; format: functional, cell-based; details: HeLa S3; summary of the method: as §2
[8] = Cell cycle arrest in human HeLaS3 cells assessed as accumulation at sub-G1 phase at 5 uM after 12 hrs by flow cytometry; format: functional, cell-based; details: HeLa S3; summary of the method: as §2
[9] = Cell cycle arrest in human HeLaS3 cells assessed as accumulation at G1 phase at 5 uM after 12 hrs by flow cytometry; format: functional, cell-based; details: HeLa S3; summary of the method: as §2
[10] = Cell cycle arrest in human HeLaS3 cells assessed as accumulation at S phase at 5 uM after 12 hrs by flow cytometry; format: functional, cell-based; details: HeLa S3; summary of the method: as §2
[11] = Cell cycle arrest in human HeLaS3 cells assessed as accumulation at G2/M phase at 5 uM after 12 hrs by flow cytometry; format: functional, cell-based; details: HeLa S3; summary of the method: as §2
[12] = Cell cycle arrest in human HeLaS3 cells assessed as accumulation at sub-G1 phase at 5 uM after 6 hrs by flow cytometry; format: functional, cell-based; details: HeLa S3; summary of the method: as §2
[13] = Cell cycle arrest in human HeLaS3 cells assessed as accumulation at G1 phase at 5 uM after 6 hrs by flow cytometry; format: functional, cell-based; details: HeLa S3; summary of the method: as §2
[14] = Cell cycle arrest in human HeLaS3 cells assessed as accumulation at S phase at 5 uM after 6 hrs by flow cytometry; format: functional, cell-based; details: HeLa S3; summary of the method: as §2
[15] = Cell cycle arrest in human HeLaS3 cells assessed as accumulation at G2/M phase at 5 uM after 6 hrs by flow cytometry; format: functional, cell-based; details: HeLa S3; summary of the method: as §2
[16] = Cell cycle arrest in human HeLaS3 cells assessed as accumulation at sub-G1 phase at 1 uM after 24 hrs by flow cytometry; format: functional, cell-based; details: HeLa S3; summary of the method: as §2
[17] = Cell cycle arrest in human HeLaS3 cells assessed as accumulation at G1 phase at 1 uM after 24 hrs by flow cytometry; format: functional, cell-based; details: HeLa S3; summary of the method: as §2
[18] = Cell cycle arrest in human HeLaS3 cells assessed as accumulation at S phase at 1 uM after 24 hrs by flow cytometry; format: functional, cell-based; details: HeLa S3; summary of the method: as §2
[19] = Cell cycle arrest in human HeLaS3 cells assessed as accumulation at G2/M phase at 1 uM after 24 hrs by flow cytometry; format: functional, cell-based; details: HeLa S3; summary of the method: as §2
[20] = Cell cycle arrest in human HeLaS3 cells assessed as accumulation at sub-G1 phase at 1 uM after 12 hrs by flow cytometry; format: functional, cell-based; details: HeLa S3; summary of the method: as §2
[21] = Cell cycle arrest in human HeLaS3 cells assessed as accumulation at G1 phase at 1 uM after 12 hrs by flow cytometry; format: functional, cell-based; details: HeLa S3; summary of the method: as §2
[22] = Cell cycle arrest in human HeLaS3 cells assessed as accumulation at S phase at 1 uM after 12 hrs by flow cytometry; format: functional, cell-based; details: HeLa S3; summary of the method: as §2
[23] = Cell cycle arrest in human HeLaS3 cells assessed as accumulation at G2/M phase at 1 uM after 12 hrs by flow cytometry; format: functional, cell-based; details: HeLa S3; summary of the method: as §2
[24] = Cell cycle arrest in human HeLaS3 cells assessed as accumulation at sub-G1 phase at 1 uM after 6 hrs by flow cytometry; format: functional, cell-based; details: HeLa S3; summary of the method: as §2
[25] = Cell cycle arrest in human HeLaS3 cells assessed as accumulation at G1 phase at 1 uM after 6 hrs by flow cytometry; format: functional, cell-based; details: HeLa S3; summary of the method: as §2
[26] = Cell cycle arrest in human HeLaS3 cells assessed as accumulation at S phase at 1 uM after 6 hrs by flow cytometry; format: functional, cell-based; details: HeLa S3; summary of the method: as §2
[27] = Cell cycle arrest in human HeLaS3 cells assessed as accumulation at G2/M phase at 1 uM after 6 hrs by flow cytometry; format: functional, cell-based; details: HeLa S3; summary of the method: as §2
[28] = Cell cycle arrest in human HeLaS3 cells assessed as accumulation at sub-G1 phase at 5 uM after 24 hrs by flow cytometry; format: functional, cell-based; details: HeLa S3; summary of the method: as §2
[29] = Antitumor activity against human HeLaS3 cells after 24 to 72 hrs by MTT assay; format: functional, cell-based, HeLa S3; details: Homo sapiens, HeLa S3
Summary of the method: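 HeLa S-3 cells (MEM, 10% FBS, HEPES, NEAA, 2 mM L-glutamine, 5% CO2, 37 °C) seeded at 2 × 10⁴ cells/ml and cultured 3 h before exposure for 24–72 h at 37 °C. MTT (2 mg/ml) added for 4 h at 37 °C, formazan dissolved in DMSO, A540 read. Viability is expressed as % of control. IC50 is the concentration giving 50% growth inhibition, mean ± S.D. of four independent experiments run in triplicate.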

In the case of `c1ccc2c(c1)[nH]c1cnc(NCC3CCCCC3)cc12`, the Activity (HeLa S3 [1]) is reported as “inactive”, the Activity (HeLa S3 [2]) is reported as “Active” and the Activity (HeLa S3 [3]) is reported as “inactive”. The Activity (HeLa S3 [4]) was “inactive”, the Activity [5] was 29.7% and the Activity [6] was 13.8%. The Activity [7] was 50.5%, the Activity [8] was 3% and the Activity [9] was 56.7%. It also gave an Activity [10] of 12.3%, an Activity [11] of 27.4% and an Activity [12] of 2.6%. The Activity [13] was 51%, the Activity [14] was 12.7% and the Activity [15] was 31.4%. It also gave an Activity [16] of 1.7%, an Activity [17] of 68.2% and an Activity [18] of 14.7%. The Activity [19] was 15.7%, the Activity [20] was 2.5% and the Activity [21] was 58.4%. It also gave an Activity [22] of 10.5%, an Activity [23] of 28.9% and an Activity [24] of 3.5%. The Activity [25] was 48.4%, the Activity [26] was 19.7% and the Activity [27] was 23.1%. For the same molecule, the Activity [28] was 2.8% and the IC50 [29] was 5.2 µM.
